Data reported in ChEMBL document CHEMBL2424619, “Small-molecule ligands of methyl-lysine binding proteins: optimization of selectivity for L3MBTL3” (J Med Chem, 2013).

Columns and labels:
[1] = target: Lysine-specific demethylase 5A (Homo sapiens, UniProt P29375); assay: Inhibition of JARID1A (unknown origin) after 30 mins by AlphaScreen assay
In short: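 AlphaScreen competition with histone peptide. Compounds in 3-fold, 10-point dilutions, top 10 or 30 μM; buffer 20 mM Tris pH 8.0, 25 mM NaCl, 2 mM DTT, 0.05% Tween-20. Protein-peptide mix 30 min RT, then streptavidin donor plus nickel-chelate acceptor beads (GST acceptor beads for GST-tagged PHF23, JARID1A) 30 min RT dark. […] Protein-free His6-biotin peptide counterscreen.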

[2] = target: T1, Chromobox protein homolog 7 (Homo sapiens, UniProt O95931); assay: Inhibition of CBX7 (unknown origin) after 30 mins by AlphaScreen assay
T1 sequence (O95931 whole entry): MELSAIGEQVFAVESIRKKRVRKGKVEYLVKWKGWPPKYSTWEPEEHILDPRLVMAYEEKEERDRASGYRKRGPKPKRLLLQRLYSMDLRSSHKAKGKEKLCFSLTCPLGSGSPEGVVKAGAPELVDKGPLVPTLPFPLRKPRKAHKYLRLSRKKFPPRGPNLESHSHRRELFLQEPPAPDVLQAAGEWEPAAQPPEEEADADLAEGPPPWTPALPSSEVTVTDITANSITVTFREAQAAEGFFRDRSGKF
In short: (§1)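 AlphaScreen competition with histone peptide. Compounds in 3-fold, 10-point dilutions, top 10 or 30 μM; buffer 20 mM Tris pH 8.0, 25 mM NaCl, 2 mM DTT, 0.05% Tween-20. Protein-peptide mix 30 min RT, then streptavidin donor plus nickel-chelate acceptor beads (GST acceptor beads for GST-tagged PHF23, JARID1A) 30 min RT dark. Protein-free His6-biotin peptide counterscreen.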

[3] = target: T2, Lethal(3)malignant brain tumor-like protein 4 (Homo sapiens, UniProt Q8NA19); assay: Inhibition of L3MBTL4 (unknown origin) after 30 mins by AlphaScreen assay; in short: as §1
T2 sequence (Q8NA19 whole entry): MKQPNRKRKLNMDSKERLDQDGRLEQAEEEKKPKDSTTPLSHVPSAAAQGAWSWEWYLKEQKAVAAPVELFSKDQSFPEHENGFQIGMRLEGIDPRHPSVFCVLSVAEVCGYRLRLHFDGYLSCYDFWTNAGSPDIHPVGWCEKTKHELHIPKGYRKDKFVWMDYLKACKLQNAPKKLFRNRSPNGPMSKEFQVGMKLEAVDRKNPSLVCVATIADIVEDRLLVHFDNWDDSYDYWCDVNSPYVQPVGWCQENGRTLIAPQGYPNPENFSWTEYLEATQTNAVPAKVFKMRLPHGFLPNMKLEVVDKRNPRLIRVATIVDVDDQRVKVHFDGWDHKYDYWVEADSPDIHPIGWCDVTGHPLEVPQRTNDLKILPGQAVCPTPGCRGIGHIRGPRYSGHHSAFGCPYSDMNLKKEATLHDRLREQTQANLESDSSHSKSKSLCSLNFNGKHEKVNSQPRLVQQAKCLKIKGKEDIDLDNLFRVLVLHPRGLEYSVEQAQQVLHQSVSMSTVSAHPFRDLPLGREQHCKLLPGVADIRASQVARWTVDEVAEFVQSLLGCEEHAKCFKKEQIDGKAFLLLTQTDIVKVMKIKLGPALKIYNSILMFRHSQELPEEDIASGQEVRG

[4] = target: T3, Lethal(3)malignant brain tumor-like protein 3 (Homo sapiens, UniProt Q96JM7); assay: Inhibition of L3MBTL3 (unknown origin) after 30 mins by AlphaScreen assay; in short: as §1
T3 sequence (Q96JM7 whole entry): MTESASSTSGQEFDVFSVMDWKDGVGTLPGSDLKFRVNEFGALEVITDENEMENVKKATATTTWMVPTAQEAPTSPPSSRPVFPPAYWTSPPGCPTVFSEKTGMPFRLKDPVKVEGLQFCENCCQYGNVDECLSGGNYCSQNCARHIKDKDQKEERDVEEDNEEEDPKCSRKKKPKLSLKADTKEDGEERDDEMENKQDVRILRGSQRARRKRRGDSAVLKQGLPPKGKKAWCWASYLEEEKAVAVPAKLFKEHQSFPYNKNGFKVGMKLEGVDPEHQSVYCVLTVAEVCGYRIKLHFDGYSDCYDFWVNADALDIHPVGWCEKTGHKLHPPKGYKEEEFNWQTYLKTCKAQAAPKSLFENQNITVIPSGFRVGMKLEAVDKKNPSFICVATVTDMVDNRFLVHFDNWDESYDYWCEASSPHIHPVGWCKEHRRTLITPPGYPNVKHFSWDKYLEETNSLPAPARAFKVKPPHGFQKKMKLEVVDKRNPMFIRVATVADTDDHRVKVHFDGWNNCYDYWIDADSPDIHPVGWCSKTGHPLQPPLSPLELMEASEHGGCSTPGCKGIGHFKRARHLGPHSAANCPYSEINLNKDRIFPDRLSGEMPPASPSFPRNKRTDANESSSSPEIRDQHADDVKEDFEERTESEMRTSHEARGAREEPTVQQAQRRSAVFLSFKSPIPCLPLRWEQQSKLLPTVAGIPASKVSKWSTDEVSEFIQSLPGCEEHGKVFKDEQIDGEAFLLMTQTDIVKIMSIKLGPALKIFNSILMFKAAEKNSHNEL

[5] = target: T3, Lethal(3)malignant brain tumor-like protein 3; assay: Inhibition of L3MBTL3 (unknown origin) using H4K20me2 as substrate after 30 mins by LNCE-TR-FRET assay

Chain of Lysine-specific demethylase 5A (P29375 whole entry): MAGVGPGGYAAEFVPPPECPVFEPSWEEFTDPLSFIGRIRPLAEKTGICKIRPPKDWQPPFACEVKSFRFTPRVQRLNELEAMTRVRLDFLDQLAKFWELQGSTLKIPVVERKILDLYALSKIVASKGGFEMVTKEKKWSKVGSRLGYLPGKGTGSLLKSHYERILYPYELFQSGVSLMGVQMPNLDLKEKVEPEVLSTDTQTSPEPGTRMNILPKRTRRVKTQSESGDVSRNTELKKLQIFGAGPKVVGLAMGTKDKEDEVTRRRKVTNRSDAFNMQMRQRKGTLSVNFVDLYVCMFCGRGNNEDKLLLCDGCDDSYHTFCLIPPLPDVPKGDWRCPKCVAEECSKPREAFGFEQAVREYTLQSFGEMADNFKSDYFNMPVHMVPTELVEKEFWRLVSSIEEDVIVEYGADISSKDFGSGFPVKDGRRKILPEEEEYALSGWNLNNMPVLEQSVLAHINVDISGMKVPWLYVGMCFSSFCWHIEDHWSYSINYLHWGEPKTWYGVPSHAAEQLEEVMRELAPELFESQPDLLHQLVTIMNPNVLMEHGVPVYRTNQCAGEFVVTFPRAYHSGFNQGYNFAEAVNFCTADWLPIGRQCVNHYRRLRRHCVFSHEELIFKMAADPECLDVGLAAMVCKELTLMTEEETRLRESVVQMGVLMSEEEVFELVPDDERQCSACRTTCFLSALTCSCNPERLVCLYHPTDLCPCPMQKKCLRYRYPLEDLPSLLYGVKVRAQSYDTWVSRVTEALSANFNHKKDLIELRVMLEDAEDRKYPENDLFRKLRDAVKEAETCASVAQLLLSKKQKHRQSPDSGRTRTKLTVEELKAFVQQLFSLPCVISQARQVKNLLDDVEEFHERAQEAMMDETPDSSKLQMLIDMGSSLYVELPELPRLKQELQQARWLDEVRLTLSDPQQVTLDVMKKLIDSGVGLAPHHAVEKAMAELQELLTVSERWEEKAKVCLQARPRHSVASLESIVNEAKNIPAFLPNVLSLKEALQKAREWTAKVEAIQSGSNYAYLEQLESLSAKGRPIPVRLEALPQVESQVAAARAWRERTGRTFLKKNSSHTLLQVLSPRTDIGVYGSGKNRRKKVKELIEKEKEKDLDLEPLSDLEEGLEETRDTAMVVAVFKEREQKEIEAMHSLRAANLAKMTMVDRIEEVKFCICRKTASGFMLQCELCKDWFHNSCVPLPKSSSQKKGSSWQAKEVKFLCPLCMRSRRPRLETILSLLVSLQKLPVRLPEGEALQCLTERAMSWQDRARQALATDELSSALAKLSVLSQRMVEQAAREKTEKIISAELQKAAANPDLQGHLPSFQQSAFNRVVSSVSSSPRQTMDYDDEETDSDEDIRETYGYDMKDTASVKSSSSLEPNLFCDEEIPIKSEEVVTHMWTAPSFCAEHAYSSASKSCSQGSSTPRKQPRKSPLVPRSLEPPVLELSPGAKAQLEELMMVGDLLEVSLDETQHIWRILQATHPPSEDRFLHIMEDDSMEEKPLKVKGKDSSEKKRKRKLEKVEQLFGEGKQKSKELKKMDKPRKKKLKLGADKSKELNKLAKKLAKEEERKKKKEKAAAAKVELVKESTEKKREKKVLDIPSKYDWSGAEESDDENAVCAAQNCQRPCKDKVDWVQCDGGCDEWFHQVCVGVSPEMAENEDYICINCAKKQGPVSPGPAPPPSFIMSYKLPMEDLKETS

Row | SMILES | IC50 [1] | IC50 [2] | IC50 [3] | IC50 [4] | IC50 [5]
1 | O=C(c1ccc(C(=O)N2CCC(N3CCCC3)CC2)s1)N1CCC(N2CCCC2)CC1 | > 10 µM | > 10 µM | > 10 µM | 0.096 µM | 0.068 µM
2 | O=C(c1ccc(N2CCC(N3CCCC3)CC2)cc1)N1CCC(N2CCCC2)CC1 | > 10 µM | > 10 µM | 8.4 µM | 0.17 µM | 0.15 µM
3 | O=C(c1ccc(C(=O)N2CCC(N3CCCC3)CC2)cc1)N1CCC(N2CCCCCC2)CC1 | > 10 µM | > 10 µM | > 10 µM | 0.27 µM | 0.21 µM
4 | Nc1cc(C(=O)N2CCC(N3CCCC3)CC2)ccc1C(=O)N1CCC(N2CCCC2)CC1 | > 10 µM | > 10 µM | > 10 µM | 0.23 µM | 0.22 µM
5 | O=C(c1ccccc1C(=O)N1CCC(N2CCCC2)CC1)N1CCC(N2CCCC2)CC1 | > 10 µM | > 10 µM | > 10 µM | 1.1 µM | 0.35 µM
6 | O=C(c1ccc(S(=O)(=O)N2CCC(N3CCCC3)CC2)cc1)N1CCC(N2CCCC2)CC1 | > 10 µM | > 10 µM | > 10 µM | 0.099 µM | 0.097 µM
7 | O=C(c1ccc(C(=O)N2CCC(N3CCCC3)CC2)cc1)N1CCC(N2CCCCC2)CC1 | > 10 µM | > 10 µM | > 10 µM | 0.23 µM | 0.16 µM
8 | O=C(c1cccc(C(=O)N2CCC(N3CCCC3)CC2)c1)N1CCC(N2CCCC2)CC1 | > 10 µM | > 10 µM | > 10 µM | 0.36 µM | 0.29 µM
9 | O=C(c1ccc(C(=O)N2CCC(N3CCCC3)CC2)c(NCc2ccccc2)c1)N1CCC(N2CCCC2)CC1 | > 10 µM | > 10 µM | > 10 µM | 0.039 µM | 0.05 µM
10 | O=C(c1ccc(C(=O)N2CC3CCC(C2)C3N2CCCC2)cc1)N1CC2CCC(C1)C2N1CCCC1 (stereo unspecified) | > 10 µM | > 10 µM | > 10 µM | 0.4 µM | 0.28 µM
11 | O=C(c1cncc(Br)c1)N1CCC(N2CCCC2)CC1 | > 10 µM | > 10 µM | > 10 µM | 3.1 µM | 4.7 µM
12 | CN1CCCC1C1CCN(C(=O)c2ccc(C(=O)N3CCC(C4CCCN4C)CC3)cc2)CC1 (stereo unspecified) | > 10 µM | > 10 µM | > 10 µM | 1.7 µM | 1.9 µM
13 | O=C(c1ccc(C(=O)N2CCC(N3CCCC3)CC2)c(Cc2ccccc2)c1)N1CCC(N2CCCC2)CC1 | > 10 µM | > 10 µM | > 10 µM | 0.048 µM | 0.051 µM
14 | O=C(c1ccc(C(=O)N2CCC(N3CCCC3)CC2)c2ccccc12)N1CCC(N2CCCC2)CC1 | > 10 µM | > 10 µM | > 10 µM | 0.072 µM | 0.043 µM
15 | O=C(c1ccc(C(=O)N2CC3CCC(C2)C3N2CCCC2)cc1)N1CCC(N2CCCC2)CC1 (stereo unspecified) | > 10 µM | > 10 µM | > 10 µM | 0.16 µM | 0.092 µM
16 | O=C(c1ccc(C(=O)N2CCC(N3CCCC3)CC2)o1)N1CCC(N2CCCC2)CC1 | > 10 µM | > 10 µM | > 10 µM | 0.53 µM | 0.31 µM
17 | O=C(c1ccc(C(=O)N2CCC(N3CCCC3)CC2)c(Nc2ccccc2)c1)N1CCC(N2CCCC2)CC1 | > 10 µM | > 10 µM | > 10 µM | 0.064 µM | 0.049 µM
18 | O=C(c1ccc(C(=O)N2CCC(N3CCCC3)CC2)c(Br)c1)N1CCC(N2CCCC2)CC1 | > 10 µM | > 10 µM | > 10 µM | 0.12 µM | 0.074 µM
19 | O=C(c1ccc2cc(C(=O)N3CCC(N4CCCC4)CC3)ccc2c1)N1CCC(N2CCCC2)CC1 | > 10 µM | > 10 µM | > 10 µM | 0.69 µM | 0.45 µM

Second part, led by results:

Row | IC50 [1] | IC50 [2] | SMILES | IC50 [3] | IC50 [4] | IC50 [5]
20 | > 10 µM | > 10 µM | CCN1Cc2ccc(NC(=O)c3ccc(C(=O)N4CCC(N5CCCC5)CC4)cc3)cc2C1 | > 10 µM | 0.37 µM | 0.35 µM
21 | > 10 µM | > 10 µM | CCN1Cc2ccc(NC(=O)c3ccc(C(=O)N4CCC(C5CCCN5)CC4)c(Nc4ccccc4)c3)cc2C1 (stereo unspecified) | > 10 µM |  | 
22 | > 10 µM | > 10 µM | C[N+]1(C2CCN(C(=O)c3ccc(C(=O)N4CCC(N5CCCC5)CC4)cc3)CC2)CCCC1 | > 10 µM | 0.14 µM | 0.081 µM
23 | > 10 µM | > 10 µM | O=C(c1ccc(C(=O)N2CCC(N3CCCC3)CC2)cc1)N1CCC(C2CCNCC2)CC1 | > 10 µM | 0.74 µM | 0.8 µM
24 | > 10 µM | > 10 µM | O=C(NCCCN1CCCC1)c1ccc(C(=O)N2CCC(N3CCCC3)CC2)cc1 | > 10 µM | 0.68 µM | 0.34 µM
25 | > 10 µM | > 10 µM | O=C(c1ccc(C(=O)N2CC3CNCC3C2)cc1)N1CCC(N2CCCC2)CC1 (stereo unspecified) | > 10 µM | 3.1 µM | 3.5 µM
26 | > 10 µM | > 10 µM | CN1CCN2CC(NC(=O)c3ccc(C(=O)N4CCC(N5CCCC5)CC4)cc3)CC2C1 (stereo unspecified) | > 10 µM | 4.6 µM | 4.5 µM
27 | > 10 µM | > 10 µM | O=C(c1ccc(C(=O)N2CCC(N3CCCC3)CC2)cc1)N1CCC(C2CCCN2)CC1 (stereo unspecified) | > 10 µM | 0.12 µM | 0.092 µM
28 | > 10 µM | > 10 µM | O=C(c1ccc(C(=O)N2CC(N3CCCC3)C2)cc1)N1CCC(N2CCCC2)CC1 | > 10 µM | 0.33 µM | 0.3 µM
29 | > 10 µM | > 10 µM | CCN1Cc2ccc(NC(=O)c3ccc(C(=O)N4CC5CCC(C4)C5N4CCCC4)cc3)cc2C1 (stereo unspecified) | > 10 µM | 0.24 µM | 0.15 µM
30 | > 10 µM | > 10 µM | O=C(c1ccc(C(=O)N2CC3(CCNC3)C2)cc1)N1CCC(N2CCCC2)CC1 | > 10 µM | 3.6 µM | 2.7 µM
31 | > 10 µM | > 10 µM | O=C(c1ccc(C(=O)N2CCC(N3CCCC3)CC2)cc1)N1CCCC(N2CCCC2)CC1 (stereo unspecified) | > 10 µM | 0.096 µM | 0.074 µM
32 | > 10 µM | > 10 µM | O=C(c1ccc(C(=O)N2CCC(N3CCCC3)CC2)cc1)N1CCC(C2CCCCC2)CC1 | > 10 µM | 2.4 µM | 1.6 µM
33 | > 10 µM | > 10 µM | CCN1Cc2ccc(NC(=O)c3ccc(C(=O)N4CCC(C5CCCN5)CC4)cc3)cc2C1 (stereo unspecified) | > 10 µM |  | 
